Sampled rows, rich in hits. Any-hit rate of the full collection: about 4%.
MT stabilize HCS = stabilizes microtubules in HeLa cells | HeLa tubulin immunostaining HCS, 24 h; share of cells brighter than vehicle mean+2SD | % tubulin-high responders, % at 10 µM | 200,000 compounds, 0.83% hits | AID 2205;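 active = plate Z-score above 3 for both tubulin-high and condensed-nucleus cell shares, with cell loss under 80%, at 10 µM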;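 also: anti alpha tubulin signal scored within the nucleus-defined area of each cell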
WT yeast gro inh = growth inhibition of WT yeast, mitochondrial fusion screen; mitochondrial fusion phenotypic screen, WT strain; inhibition, % at 10 µM; 190,000 compounds, 2.1% hits; AID 1362; in the data active = inhibition above about 58%; tested in S. cerevisiae
b-catenin transl = modulators of beta-catenin nuclear translocation; HeLa beta-catenin nuclear translocation, immunofluorescence imaging; nuclear translocation activity, % at 5 µM; 190,000 compounds, 0.3% hits;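 active = nuclear translocation activity above 50% at 5 µM, with a well cell count of 50 or more; inconclusive = wells under 50 cells across six images, flagged as toxic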;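 also: per-cell ratio of nuclear to cytoplasmic median beta-catenin stain intensity; plate controls were DMSO negative control for no effect and GSK-3 inhibitor IX positive control for full effect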
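System: HeLa cells, endogenous beta-catenin; compound dosing: 5 µM primary single dose, 0.1% DMSO, 0.02–20 µM confirmation series; incubation: 24 h compound exposure at 37°C, 5% CO2; signal: beta-catenin immunofluorescence imaging with DAPI; evaluation: % activation, nuclear-to-cytoplasmic median beta-catenin signal ratio per cell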
Pf gametocyte = kills late stage P. falciparum gametocytes; P. falciparum stage V gametocytes, ATP luminescence, 24 h; inhibition, % at 10.9 µM; 150,000 compounds, 0.065% hits; AID 743093;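 active = inhibition above the mean plus 3 SD of compounds within the control limits, set per campaign, cut at about 38% in these data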;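 also: 0% = DMSO wells and 100% = medium only without gametocytes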
KCC2 mod = KCC2 (human) Cl- transport modulation. B-score of Tl+ flux slope (higher = more flux/activation; lower = inhibition) at 10 µM. 190,000 compounds, 2.2% hits. KCC2 cells, thallium flux FluoZin-2 fluorescence. Q9H2X9;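 active = thallium flux slope and its plate-corrected score both differing from the plate sample mean at a set confidence after two filtering rounds, in either direction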;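 also: slope of fluorescence scaled to starting intensity during 10 to 20 s after thallium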
Target sequence (Q9H2X9 whole entry, looked up): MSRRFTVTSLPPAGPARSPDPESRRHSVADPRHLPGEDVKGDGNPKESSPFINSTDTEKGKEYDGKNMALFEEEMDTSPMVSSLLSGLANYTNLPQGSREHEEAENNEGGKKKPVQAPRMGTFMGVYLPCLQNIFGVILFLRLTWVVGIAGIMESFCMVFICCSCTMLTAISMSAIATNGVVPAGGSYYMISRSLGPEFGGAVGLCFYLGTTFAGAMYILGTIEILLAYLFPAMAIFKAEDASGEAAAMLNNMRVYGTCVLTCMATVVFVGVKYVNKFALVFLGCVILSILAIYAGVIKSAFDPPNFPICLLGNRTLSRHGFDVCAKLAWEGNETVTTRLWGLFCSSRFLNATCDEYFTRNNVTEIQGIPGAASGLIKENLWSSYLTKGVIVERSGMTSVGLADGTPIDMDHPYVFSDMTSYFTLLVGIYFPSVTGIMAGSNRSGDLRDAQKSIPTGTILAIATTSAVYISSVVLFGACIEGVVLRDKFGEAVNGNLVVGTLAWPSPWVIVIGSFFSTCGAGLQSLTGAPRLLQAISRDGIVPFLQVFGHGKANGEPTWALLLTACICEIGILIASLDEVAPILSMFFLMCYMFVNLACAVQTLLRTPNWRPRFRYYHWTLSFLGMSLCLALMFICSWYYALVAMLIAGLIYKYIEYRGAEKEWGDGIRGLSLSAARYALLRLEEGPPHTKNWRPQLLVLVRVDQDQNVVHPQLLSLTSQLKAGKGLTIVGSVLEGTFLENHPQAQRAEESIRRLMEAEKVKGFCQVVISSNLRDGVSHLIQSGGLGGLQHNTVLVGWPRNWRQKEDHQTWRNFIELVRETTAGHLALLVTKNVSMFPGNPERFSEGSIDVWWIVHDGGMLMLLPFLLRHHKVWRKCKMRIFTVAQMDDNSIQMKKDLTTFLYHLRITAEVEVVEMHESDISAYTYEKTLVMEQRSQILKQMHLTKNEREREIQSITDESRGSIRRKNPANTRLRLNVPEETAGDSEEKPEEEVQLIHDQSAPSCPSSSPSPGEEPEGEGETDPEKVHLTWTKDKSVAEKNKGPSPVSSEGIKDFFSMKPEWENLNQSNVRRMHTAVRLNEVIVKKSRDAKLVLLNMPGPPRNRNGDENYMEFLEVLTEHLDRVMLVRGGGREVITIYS
KCC2 sec1 = confirmation of human KCC2 transport modulators; AID 1713; HEK293-KCC2, thallium flux, FluoZin2 fluorescence; active compounds read high; normalised thallium flux (F/F0 slope) at 10 µM; 3,700 compounds, 15% hits; shares compounds with KCC2 mod;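 active = thallium flux slope above the same plate's solvent-only control mean plus 3 SD; inconclusive = the two replicate wells disagree; inactive = no significant difference from solvent-only control wells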
KCC2 bumet counter = thallium flux despite bumetanide block in KCC2 cells, secondary assay 3; shares compounds with KCC2 mod; HEK293-KCC2 + bumetanide/ouabain, thallium flux FluoZin2; active compounds read high; normalized thallium flux at 10 µM; 3,700 compounds, 49% hits; AID 1714;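 active = thallium entry rate above the same plate's blocked-transporter control wells by more than 3 SD; inconclusive = the two repeat wells disagree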;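 also: raw slope of fluorescence over initial fluorescence between 10 and 20 s after thallium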
KCC2 secondary2 = KCC2 (human) modulation, second secondary assay | shares compounds with KCC2 mod | HEK293-KCC2, thallium flux FluoZin2 fluorescence; actives lie on both sides; F/F0 rise rate, 10–20 s post-thallium | normalized thallium flux at 10 µM | 3,700 compounds, 23% hits | AID 1715;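 active = thallium flux slope more than 3 SD above or below the plate's solvent-only control mean, mostly below; inconclusive = the two repeat wells disagreed; inactive = no significant shift from solvent-only controls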;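 also: raw slope with 0.1% DMSO as baseline and bumetanide as block control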
HEK counter1 = parental HEK flux effect, counter-screen; shares compounds with KCC2 mod; HEK293 parental cells, thallium flux FluoZin2, ouabain; baseline-ratio fluorescence slope, 10–20 s after thallium; thallium flux rate (normalised fluorescence) at 10 µM; 3,700 compounds, 46% hits;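 active = thallium flux rate significantly above the same plate's solvent-only control wells, beyond their mean plus 3 SD; inconclusive = the two replicate wells gave conflicting results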
KCC2 ouabain = KCC2 (human) modulation, ouabain retest; raw Tl+ flux slope (below DMSO = inhibition, above = activation) at 10 µM; 3,700 compounds, 48% hits; HEK293-KCC2, thallium flux FluoZin2 fluorescence; bidirectional: low = inhibitor, high = activator; shares compounds with KCC2 mod; AID 1717;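 active = thallium flux slope beyond 3 SD from same-plate DMSO control mean in most replicates, usually higher, sometimes lower; inconclusive = repeat tests gave conflicting results; inactive = no significant difference from controls in most replicates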;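 also: slope of initial-normalized fluorescence between seconds 10 and 20 after thallium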
HEK counter2 = counter-screen for KCC2 modulators: effect in parental HEK293 cells. shares compounds with KCC2 mod. thallium flux FluoZin-2 fluorescence slope. thallium flux slope at 10 µM. 3,700 compounds, 33% hits. AID 1718;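 active = thallium flux slope above the same plate's solvent-control mean plus 3 SD in both duplicate wells; inconclusive = duplicate wells that disagreed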;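 also: run without ouabain in cells lacking the KCC2 cotransporter; slope of fluorescence scaled to its starting value between 10 and 20 s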
* hit, by the source's call; ? = inconclusive; nt = no result shown.

SMILES	MT stabilize HCS	WT yeast gro inh	b-catenin transl	Pf gametocyte	KCC2 mod	KCC2 sec1	KCC2 bumet counter	KCC2 secondary2	HEK counter1	KCC2 ouabain	HEK counter2
Cc1noc(/C=C/N(C)C)c1S(=O)(=O)N1CCCC(C(=O)NC2CCCCC2)C1 (stereo not given)	4	9	-1	nt	-0.012	nt	nt	nt	nt	nt	nt
CC1(C)CC(=O)c2sc(NC(=O)c3cccs3)nc2C1	2	10	1	nt	0.47	nt	nt	nt	nt	nt	nt
COc1cccc(-c2cc(C(=O)Nc3ccc(N(C)C(C)=O)cc3)c3cc(Br)ccc3n2)c1	nt	nt	nt	-7	nt	nt	nt	nt	nt	nt	nt
O=c1[nH]nc(Sc2ncnc3sccc23)n1CCc1ccccc1	4	-10	3	nt	-3.2*	0.0096	0.0072	0.031	0.0039	0.019	0.012
FC(F)(F)c1ccc(Cl)c(NC(=S)NC2CC2)c1	3	-2	-7	-138	4.2*	0.012	0.0071	0.037	0.0075	0.024	0.01
O=C(/C=C/c1ccccc1)CC(=O)c1ccccc1O	3	10	-1	-12	6.8*	0.0054	0.011*	0.031	0.013*	?	0.015*
O=C1c2oc3ccccc3c(=O)c2C(c2cccc(F)c2)N1CCCO (stereo not given)	4	-20	-2	9	6.7*	0.0061	?	0.029	?	0.018	0.01
Cc1c(Cl)cccc1NC(=S)NNc1ncc(C(F)(F)F)cc1Cl	2	27	nt	-6	5.5*	0.0061	0.049*	?	0.018*	0.038*	0.021*
COc1ccc(Nc2nc(-c3cccs3)nc3ccccc23)cc1	4	46	2	-7	-2.5	nt	nt	nt	nt	nt	nt
CC1CCCCC1NC1=NCCCS1 (stereo not given)	4	3	5	nt	1.3	nt	nt	nt	nt	nt	nt
Cc1ccc(-c2nc3ccccc3c(C(=O)NCc3cccs3)c2C)cc1	2	-1	nt	-26	-0.04	nt	nt	nt	nt	nt	nt
O=c1[nH]ncc(N2CCCC2)c1Cl	5	1	-1	nt	-0.0048	nt	nt	nt	nt	nt	nt
O=C(Nc1ccc(Nc2ccccc2)cc1)c1ccc(Cl)cc1Cl	nt	nt	nt	12	nt	nt	nt	nt	nt	nt	nt
O=C(Nc1ccc(Cl)cn1)C1CC1	2	3	2	14	-0.064	nt	nt	nt	nt	nt	nt
N#CN(Cc1ccccc1)Cc1ccccc1	nt	nt	-2	14	-0.62	nt	nt	nt	nt	nt	nt
CC(C)n1c(CSCc2ccc(Cl)cc2Cl)n[nH]c1=S	2	65*	0	-18	9.3*	0.01	0.083*	0.034	0.028*	0.053*	0.013*
Cc1cccc(OCC(O)CN2CCOCC2)c1 (stereo not given)	nt	nt	nt	-31	nt	nt	nt	nt	nt	nt	nt
COc1ccc(/C=C2\C(=O)NC(=S)N2C(=O)c2ccc(C)cc2)cc1	2	3	-2	-27	7.5*	0.0062	0.021*	0.039*	0.019*	0.028*	0.021*
N#Cc1c(-c2ccc(C(F)(F)F)cc2)cc(-c2ccccc2)[nH]c1=S	3	5	2	-1	5*	0.02*	0.022*	0.04	?	0.029*	0.024*
O=C(O)c1ccc(-c2nc(-c3ccccc3)cs2)cc1	2	-17	2	9	-1.9	nt	nt	nt	nt	nt	nt
O=C(NNC(=S)Nc1ccc(Cl)c(Cl)c1)c1ccccn1	7	6	5	nt	11*	0.013*	0.037*	0.031	0.019*	0.051*	0.012*
CC(Cc1cccs1)NC(=S)Nc1ccc(Cl)c(Cl)c1 (stereo not given)	3	57	nt	-58	6.7*	0.0069	0.019*	0.028	0.0084*	0.021*	?
Cc1ccc2cc(C)c3nnc(SCc4ccc(C(=O)O)cc4)n3c2c1C	nt	nt	-2	13	3.1*	0.0068	0.0087*	0.036	0.011*	0.023	0.013*
C=C(c1ccccc1Cl)[n+]1ccccc1	nt	nt	nt	8	nt	nt	nt	nt	nt	nt	nt
Cc1cccc(NC(=O)c2ccc3c(c2)CCN3S(C)(=O)=O)c1	nt	nt	nt	-14	nt	nt	nt	nt	nt	nt	nt
SMILES	MT stabilize HCS	WT yeast gro inh	b-catenin transl	Pf gametocyte	KCC2 mod	KCC2 sec1	KCC2 bumet counter	KCC2 secondary2	HEK counter1	KCC2 ouabain	HEK counter2
Cc1cc(C)nc(NS(=O)(=O)c2ccc(NC(=O)CN3C(=O)C4CC=CCC4C3=O)cc2)n1 (stereo not given)	3	6	1	-6	0.43	nt	nt	nt	nt	nt	nt
C=C(C)c1cccc(C(C)(C)NC(=O)N2CCCC(C(N)=O)C2)c1 (stereo not given)	3	-4	nt	9	1.3	nt	nt	nt	nt	nt	nt
O=C(Cc1csc(Nc2nc(=S)[nH]c3ccccc23)n1)NCc1cccc(Cl)c1	4	5	nt	nt	nt	nt	nt	nt	nt	nt	nt
CC1C/C(=N\NC(=O)c2ccc([N+](=O)[O-])cc2)CC(C)(C)C1 (stereo not given)	nt	nt	2	5	5.4*	0.01	0.016*	0.029	0.009*	0.027*	?
Cc1ccc(N=Nc2c(C)[nH]n(C(N)=S)c2=O)cc1C	5	60*	-4	-28	16*	0.0084	0.067*	0.031	0.021*	0.06*	0.009
CSc1ccc(NC(=O)NCc2ccccc2)cc1	nt	nt	0	-31	0.59	nt	nt	nt	nt	nt	nt
CN1C/C(=C\c2ccc(N3CCOCC3)cc2)C(=O)/C(=C/c2ccc(N3CCOCC3)cc2)C1	12	-13	0	9	-9.2*	0.0028*	-0.0007*	0.017*	0.0056*	0.0075*	?
O=c1c2ccccc2sn1-c1ccccc1	3	95	-6	28	0.27	nt	nt	nt	nt	nt	nt
N#CC(C(=O)OC1CCCCC1)c1nc2ccccc2nc1N1CCCCC1 (stereo not given)	6	17	2	nt	-0.36	nt	nt	nt	nt	nt	nt
COc1cccc(C(=O)Nc2sc(C(C)C)cc2C(N)=O)c1OC	nt	nt	-1	-5	-1.1	nt	nt	nt	nt	nt	nt
Fc1ccc(NC(=S)Nc2ccc(Cl)cc2Cl)cc1	2	4	-2	-2	4.5*	0.01	0.042*	0.035	0.016*	?	0.013*
